How the values were obtained:
[1] = Antioxidant activity assessed as DPPH radical scavenging activity after 30 mins under dark condition; type: functional
Summary of the method: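 Serially diluted samples were run in replicates of four, and 200 μM DPPH (concentration as added) was added. MeOH served as the negative control and rutin (820 μM) as the positive control. A row without DPPH gave the background correction. Plates were held in the dark for 30 min, then read at 517 nm. IC50 was interpolated from % scavenging versus log concentration and reported as mean ± SD.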

[2] = Ultraviolet radiation absorbing capacity of the compound at 315 to 400 nm; type: physicochemical; conditions: 0.4 µM
[3] = Antioxidant activity assessed as DPPH radical scavenging activity after 30 mins under dark condition relative to rutin; type: functional

IC50 [1]	Activity [2]	Compound	Activity [3]
33.5 µM	Active	O=c1cc(-c2cc(O)c(O)c(-c3c(O)cc(O)c4c(=O)cc(-c5ccc(O)c(O)c5)oc34)c2)oc2cc(O)cc(O)c12	13%
128 µM	Active	O=C1CC(c2cc(O)c(O)c(-c3c(O)cc(O)c4c(=O)cc(-c5ccc(O)c(O)c5)oc34)c2)Oc2cc(O)cc(O)c21 (racemic)	
29700 µM	Active	O=C(O)/C=C/c1ccc(O)cc1 [COUMARIC ACID]	
75 µM	Active	COc1cc(/C=C/C(=O)O)ccc1O [FERULATE]	
38.6 µM		C[C@@H]1O[C@@H](OC[C@H]2O[C@@H](Oc3c(-c4ccc(O)c(O)c4)oc4cc(O)cc(O)c4c3=O)[C@H](O)[C@@H](O)[C@@H]2O)[C@H](O)[C@H](O)[C@H]1O [RUTIN]	
14400 µM	Active	COc1cc(C=O)ccc1O [VANILLIN]	

Compound	IC50 [1]	Activity [2]	Activity [3]
O=Cc1ccc(O)cc1 [4-HYDROXYBENZALDEHYDE]	476000 µM	Active	

Source: ChEMBL document CHEMBL4190302, “Antarctic Moss Biflavonoids Show High Antioxidant and Ultraviolet-Screening Activity” (J Nat Prod, 2017)
